High-throughput results as filed in PubChem BioAssay.
Sampled rows, rich in hits. Any-hit rate of the full collection: about 2.2%.
CHRM5 antagonist: CHRM5 antagonism in calcium assay; P08912; CHO-hM5 cells, Fluo-8 calcium fluorescence, ACh EC80; actives 0.59% (n = 360,000); inhibition, % at 3 µM;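 active means inhibition above a per-plate cutoff, the mean of that plate's test compounds plus 3 SD, cut at about 27% in these data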;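 further: 0% = acetylcholine EC80 with DMSO and 100% = DMSO without agonist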
Target sequence (P08912 whole entry, looked up): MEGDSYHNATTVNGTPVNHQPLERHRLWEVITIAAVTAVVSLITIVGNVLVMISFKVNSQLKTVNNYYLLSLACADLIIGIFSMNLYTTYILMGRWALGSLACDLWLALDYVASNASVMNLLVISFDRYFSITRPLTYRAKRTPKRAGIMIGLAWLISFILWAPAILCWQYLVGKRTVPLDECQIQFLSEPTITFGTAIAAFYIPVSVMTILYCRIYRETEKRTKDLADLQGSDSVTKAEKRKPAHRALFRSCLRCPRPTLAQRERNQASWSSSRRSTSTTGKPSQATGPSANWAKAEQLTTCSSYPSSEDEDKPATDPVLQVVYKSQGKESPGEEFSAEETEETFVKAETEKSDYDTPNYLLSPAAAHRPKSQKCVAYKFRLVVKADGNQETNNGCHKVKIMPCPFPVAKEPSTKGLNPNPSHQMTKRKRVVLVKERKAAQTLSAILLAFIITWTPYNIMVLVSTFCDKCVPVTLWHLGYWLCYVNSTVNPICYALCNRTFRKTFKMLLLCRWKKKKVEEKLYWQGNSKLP
M5 PAM: potentiates acetylcholine response at human M5 receptor. P08912. CHO-K1 hM5, Fluo-8 calcium, ACh EC20 PAM; 0% = ACh EC20, 100% = ACh EC100. activation, % at 3 µM. actives 0.3% (n = 360,000);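 active means activation above the run cutoff, the mean activation of all test compounds plus 3 SD, cut at about 18% in these data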
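System: CHO-K1 cell line with stable human muscarinic M5 receptor expression | Also added: EC20 acetylcholine as agonist stimulus | Compound: One concentration, 3 µM final (nominal) | Timing: Fluo-8 loading 80 min at 37 °C plus 30 min room temperature | Measured by: Fluo-8 calcium dye fluorescence, kinetic read | Read-out basis: % activation, ACh-normalized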
CHRM1 antagonist: blocks human M1 muscarinic receptor; inhibition, % at 3 µM; actives 1.3% (n = 360,000); CHO-K1 hM1, Fluo-8 calcium fluorescence, ACh EC80 antagonist; AID 588852;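 active means percent inhibition above its own plate's cutoff, namely the mean of that plate's compound wells plus 3 SD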;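 further: peak over basal fluorescence ratio during 140 s after agonist addition; 0% = ACh EC80 plus DMSO and 100% = DMSO alone without agonist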
M5 ag: agonists of human muscarinic M5 receptor (CHRM5); activation, % at 3 µM; actives 0.19% (n = 360,000); P08912; CHO-K1 hM5 cells, Fluo-8 calcium fluorescence; 0% DMSO wells, 100% maximal acetylcholine response;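 active means activation above the run's mean over test compounds plus 3 SD, cut at about 23% in these data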;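 further: signal is peak over basal fluorescence ratio across the kinetic read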
M1 ag: agonists of human M1 muscarinic receptor | P11229 | CHO-K1 hM1, Fluo-8 calcium fluorescence, agonist mode; 0% DMSO, 100% acetylcholine EC100 | activation, % at 3 µM | actives 0.33% (n = 360,000) | AID 588814;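 active means activation above the run's mean compound activation plus 3 SD, cut at about 16% in these data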;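 further: peak over basal fluorescence ratio within a 140 s kinetic read after compound addition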
CHRM1 PAM: human CHRM1 positive allosteric modulation. CHO-K1 hM1, Fluo-8 calcium fluorescence, ACh EC20; 0% = ACh EC20, 100% = maximal ACh. P11229. activation, % at 3 µM. actives 0.088% (n = 360,000); in the data active means activation above about 19%, passing the limit was not always enough
An asterisk follows results filed as active; . = not tested or not shown.

SMILES	CHRM5 antagonist	M5 PAM	CHRM1 antagonist	M5 ag	M1 ag	CHRM1 PAM
CCc1ccc(CNn2cnnc2SCC(=O)NC(C)(C)C)cc1	-16.1	3.4	-0.2	2.3	-1.6	-1.1
CN1c2ccccc2-c2nc3ccccc3n2C1c1cccs1 (configuration not stated)	9.1	18.5*	6.0	-4.1	-6.5	-6.3
CCCCN(C)c1c(C)nc2ccc(C(=O)NCc3ccc4c(c3)OCO4)cn12	4.6	-5.7	-2.5	-1.6	-5.3	-5.7
Cc1cccc(N2CN(Cc3ccco3)CNC2=S)c1C	-1.2	9.1	2.6	1.0	0.8	3.8
COc1ccc(NC(=O)CSc2ccc3nnc(-c4cccnc4)n3n2)c(OC)c1	3.0	4.4	-4.6	-3.4	-2.8	6.8
CC(=O)C1=C(c2ccccc2)NC(=S)NC1c1ccc(O)c(O)c1 (configuration not stated)	3.4	25.7*	-10.6	8.8	1.8	10.4
C=Cc1cccc(NC(=O)COc2ccccc2)c1	10.5	18.4*	17.9	-2.7	-2.6	-6.4
S=C(c1ccc(-c2ccc(Cl)cc2Cl)o1)N1CCCC1	-15.0	22.1*	-31.4	8.3	0.3	26.4
O=C(N/C(=C\c1cccc([N+](=O)[O-])c1)C(=O)N1CCOCC1)c1ccco1	3.2	1.2	-13.0	-0.6	-3.9	9.6
CC(Sc1nncs1)C(=O)Nc1ccc(Cl)cn1 (configuration not stated)	3.0	-3.2	-4.8	-4.8	-7.8	3.9
COCCCNC(=O)C(=O)NCCCOC(C)C	-1.4	5.9	-13.1	-0.2	-3.0	10.7
COc1cccc(-c2ncn(CCc3ccccc3OC)c2C(C)C)c1	8.9	-20.7	.	0.2	.	.
COc1ccc(C(=O)Nc2cccnc2)cc1S(=O)(=O)N1CCOCC1	11.0	20.2*	2.2	-0.4	-3.2	-3.6
O=C1OCCN1C(=O)[C@H]1[C@H](c2ccc(Cl)cc2)C(c2ccccc2)=NN1c1ccccc1	0.5	-4.1	25.8*	0.9	-3.4	-13.4
CCc1nc2ccc(C(=O)Nc3ccc(NC(C)=O)cc3)cn2c1N(C)CCCc1ccccc1	9.0	-9.2	46.7*	10.6	-4.3	-29.2
COc1ccc(F)cc1-c1cc(C(=O)NCc2cc(C(F)(F)F)cc(C(F)(F)F)c2)[nH]n1	5.8	-1.8	24.9	0.3	-6.8	-15.4
COC(=O)c1oc2ccc(Br)cc2c1NC(=O)CCCN1C(=O)c2ccccc2C1=O	28.8*	-23.5	13.6	-4.5	-6.4	-11.0
CCN(CC(=O)NCc1cccs1)C(=O)COc1ccc(C(C)=O)cc1	-3.6	8.1	16.1	0.6	-0.8	-8.3
CCCCn1c(N)c(N(CC(C)C)C(=O)CSc2n[nH]c(-c3ccc(C)cc3)n2)c(=O)[nH]c1=O	-9.7	11.1	6.0	-1.6	-1.7	-0.1
C=CCSC1=C(C#N)C(c2ccccc2Cl)C(C(=O)c2cccs2)C(O)(C(F)(F)F)N1 (configuration not stated)	27.4*	-18.0	17.1	0.4	-6.9	-18.1
CS(=O)(=O)N(CC(=O)NCCSCc1cccc(Cl)c1)c1ccc(F)cc1	1.1	-3.1	-4.7	-2.1	-1.1	2.1
CCOC(=O)C1=C(CC)Nc2ccccc2N=C1NC(=O)Nc1ccc(Cl)c(Cl)c1	20.3	-20.5	33.1*	8.9	5.0	-16.2
Cc1cc(C(=O)CSc2nc3ccccc3[nH]2)c(C)n1CC1CCCO1 (configuration not stated)	60.3*	-23.3	76.0*	10.2	1.4	-34.1
O=C(NCCN1C(=O)S/C(=C\c2ccccc2)C1=O)c1cc(S(=O)(=O)N2CCOCC2)c(Cl)cc1Cl	3.0	-13.4	43.3*	2.7	-4.0	-6.3
Cc1ccccc1C(=O)N1CCC(C(=O)OCC(=O)Nc2cccc([N+](=O)[O-])c2C)CC1	3.5	-3.6	-8.4	3.5	-1.5	0.5
SMILES	CHRM5 antagonist	M5 PAM	CHRM1 antagonist	M5 ag	M1 ag	CHRM1 PAM
CCCOC1CCCN(C(=O)CCCn2nnnc2CN2CCOCC2)C1 (configuration not stated)	4.3	2.2	-8.4	-2.7	4.5	5.1
CCOC(=O)C1CCN(CC(=O)Nc2cc(S(=O)(=O)N3CCOCC3)ccc2C)CC1	-6.4	19.4*	-16.4	1.9	-7.8	16.8
O=C1NC(Cc2ccc(O)cc2)c2nc3cc(Cl)ccc3c(=O)n2-c2cc3ccccc3cc21 (configuration not stated)	5.5	-5.0	14.7	1.8	-2.2	-9.1
Cc1ccc2c(c1)nnn2C1CCN(S(=O)(=O)c2cccc(S(=O)(=O)N(C)C)c2)CC1	22.0	-19.6	36.7*	6.2	2.8	-12.1
C=CCOc1ccc(C2=NOC(C(=O)Nc3ccc4c(c3)OCCO4)C2)cc1 (configuration not stated)	-9.2	-2.4	2.3	0.9	-1.4	1.3
N#C/C(=C\c1ccc(Sc2ccc(Cl)cc2)o1)c1nc2ccccc2[nH]1	29.5*	-16.3	6.2	3.3	1.0	-2.9
CNC(=O)C(=O)Nc1nc(C23CC4CC(CC(C4)C2)C3)cs1	-9.1	19.1*	4.1	-3.6	-4.9	-0.2
O=C(CCC(=O)Nc1nnc(C2CCCCC2)s1)Nc1ccccc1	0.0	-0.5	-18.3	-1.3	0.7	15.8
CCOc1ccccc1N1CCN(C(=O)c2cccs2)CC1	-3.2	-2.5	-10.2	6.3	-1.6	4.5
COc1cc(C(=O)NNC(=S)NC(=O)c2ccc(Cl)cc2)cc(OC)c1OC	7.6	-14.2	-0.1	33.1*	32.8*	-14.2
CCOc1ccccc1-n1c(SCC(=O)NC)nnc1-c1ccco1	4.0	-1.4	-3.8	1.2	-3.1	4.4
CC[C@@H](C)[C@@H]1CN([C@@H](CN2CCC[C@H]2CN2C(N)=NC[C@H]2CC(C)C)C(C)C)C(=N)N1CCc1ccc(Cl)c(Cl)c1	4.1	0.8	32.1	-3.6	-11.4	-27.0
CCN1CCCC1CNC(=O)c1ccc(Sc2ccc(F)cc2)c([N+](=O)[O-])c1 (configuration not stated)	12.5	-23.1	99.9*	-18.6	-7.2	-25.6
COc1ccc(-c2sc3ccccc3c2/C=C/c2ccncc2)cc1	15.7	-18.5	-9.9	-4.2	-7.8	5.3
CC(C)(C)OC(=O)N1CCC(C(=O)NCC2CCCO2)CC1 (configuration not stated)	4.8	7.6	-7.1	2.0	-3.1	6.1
COc1ccc(S(=O)(=O)Nc2ccccc2C(=O)Nc2nc(-c3ccc(F)cc3)cs2)cc1OC	43.0*	-21.4	28.6	6.5	-4.5	-14.0
